This is an account of results in ChEMBL document CHEMBL5352427, “Isoquinolone derivatives as lysophosphatidic acid receptor 5 (LPA5) antagonists: Investigation of structure-activity relationships, ADME properties and analgesic effects” (Eur J Med Chem, 2022).

Data set [1] addresses Lysophosphatidic acid receptor 4 (Homo sapiens) (UniProt Q99677). The experiment in a line: Antagonist activity at human LPA4 receptor expressed in CHO cells assessed as inhibition of LPA-induced calcium accumulation preincubated for 30 mins followed by Eu-cAMP tracer addition and measured after 1 hr by TR-FRET assay relative to hexadecyl LPA. The class given is functional, cell-based. In general terms: TR-FRET usually uses a lanthanide donor and a delayed reading to cut background.

Data set [2] has as its system Rattus norvegicus. The experiment in a line: Antinociceptive activity against in opioid-induced hyperalgesia Sprague-Dawley rat model assessed as reduction in mechanical hyperalgesia induced hypersensitivity at 5.6 to 17.8 mg/kg, ip and measured after 5 hrs. The note with it: dose 5.6-17.8 mg/kg. It is filed as functional, organism-based. The method, boiled down:
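Opioid-induced hyperalgesia: after baselines on D−1 and D0, rats given four s.c. fentanyl injections of 0.06 mg/kg at 15 min intervals (0.24 mg/kg total); paw withdrawal thresholds tested after i.p. drug on days 1–2 post-fentanyl.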

In data set [3] the target is T1, Lysophosphatidic acid receptor 3 (Homo sapiens) (UniProt Q9UBY5).
T1 sequence (whole entry): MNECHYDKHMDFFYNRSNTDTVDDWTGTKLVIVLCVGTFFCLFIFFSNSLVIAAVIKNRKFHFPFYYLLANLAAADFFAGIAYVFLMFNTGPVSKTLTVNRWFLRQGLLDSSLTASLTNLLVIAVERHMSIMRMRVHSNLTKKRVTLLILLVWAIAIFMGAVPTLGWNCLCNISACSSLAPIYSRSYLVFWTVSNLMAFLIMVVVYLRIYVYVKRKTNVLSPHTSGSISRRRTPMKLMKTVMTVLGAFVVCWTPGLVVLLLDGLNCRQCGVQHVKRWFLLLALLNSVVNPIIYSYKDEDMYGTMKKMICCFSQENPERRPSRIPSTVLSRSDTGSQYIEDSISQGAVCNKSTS
Description: Antagonist activity at human LPA3 receptor expressed in CHO cells assessed as inhibition of LPA-induced calcium mobilization at 10 uM incubated for 15 mins by FLIPR analysis relative to control. The class given is functional, cell-based. In outline: (§1)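 Calcium mobilization in CHO cells overexpressing LPA1, LPA2 or LPA3, run by a contract lab under its own protocols; compounds tested at single 10 μM.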
On the technique in general: Calcium assays in cells follow changes in intracellular calcium, usually with a dye or a luminescent sensor.

Data set [4] can be described thus: Apparent permeability across apical to basolateral side in MDCK-MDR1 cells incubated for 90 mins by LC-MS/MS analysis. The conditions noted are these: dog, mdck-mdr1, 1.5 h. It is filed as ADME, cell-based, Canis lupus familiaris. In outline: (§2)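 MDCK-MDR1 cells (passage 5) grown 3 days on Transwell polycarbonate inserts; transport buffer HBSS/10 mM HEPES/0.25% BSA pH 7.4, 30 min preincubation 37 °C with TEER check. 10 μM test article added apical (A-to-B) or basolateral (B-to-A); receiver sampled at 30, 60, 90 min, LC-MS/MS. Papp = (dQ/dt)/(A·Ci); efflux ratio B-to-A/A-to-B. Atenolol, propranolol, digoxin references.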

A short description of data set [5]: Effect on locomotory activity in opioid-induced hyperalgesia Sprague-Dawley rat model at 17.8 mg/kg, ip measured for 60 mins by infrared motion-sensor analysis. The class given is toxicity, organism-based. The note with it: in vivo, 1 h. The method, boiled down:
(§3)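 Handled ≥3 days; rats pretreated 60 min with vehicle or 17.8 mg/kg i.p., then placed in activity chambers and locomotion recorded for 60 min.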

Data set [6] is described as follows: Drug concentration in Sprague-Dawley rat brain at 17.8 mg/kg, ip measured after 30 mins by LC-MS/MS analysis. It is filed as ADME, organism-based. The conditions noted are these: read-out: Ct. In outline:
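Male Sprague-Dawley rats (258–277 g) given 17.8 mg/kg i.p. in 5% Cremophor/5% ethanol/saline; at 30 min two rats anesthetized with isoflurane, cardiac blood taken, PBS-perfused; brains homogenized 1:4 (w/v) in 25% isopropanol and quantified by LC-MS/MS.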

Data set [7] in a line: Substrate activity at P-glycoprotein (unknown origin) in MDCK-MDR1 cells assessed as efflux ratio of apparent permeability across basolateral to apical over apical to basolateral side measured after 90 mins by LC-MS/MS analysis. The class given is ADME, cell-based, Canis lupus familiaris. The note with it: dog, mdck-mdr1, 1.5 h. The method, boiled down:
as §2

In data set [8] the target is Lysophosphatidic acid receptor 2 (Homo sapiens) (UniProt Q9HBW0). Description: Antagonist activity at human LPA2 receptor expressed in CHO cells assessed as inhibition of LPA-induced calcium mobilization at 10 uM incubated for 15 mins by FLIPR analysis relative to control. It is filed as functional, cell-based. The method, boiled down: as §1
Lysophosphatidic acid receptor 2 (Homo sapiens), sequence (Q9HBW0 whole entry): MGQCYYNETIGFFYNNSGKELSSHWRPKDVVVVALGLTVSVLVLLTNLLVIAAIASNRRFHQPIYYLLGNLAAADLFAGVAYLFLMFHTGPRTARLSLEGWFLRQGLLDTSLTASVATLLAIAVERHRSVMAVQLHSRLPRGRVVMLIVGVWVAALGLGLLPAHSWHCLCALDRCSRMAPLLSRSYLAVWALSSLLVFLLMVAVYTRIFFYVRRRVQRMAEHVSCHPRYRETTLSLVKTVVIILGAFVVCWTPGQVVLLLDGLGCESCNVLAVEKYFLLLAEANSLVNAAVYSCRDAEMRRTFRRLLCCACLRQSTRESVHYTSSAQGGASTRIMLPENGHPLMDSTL
Data set [9] has as its system Rattus norvegicus. Description: Antiallodynic activity in CCI surgery-induced Sprague-Dawley rat neuropathic pain model assessed as reduction in paw withdrawal threshold at 17.8 mg/kg, ip measured after 5 hrs. It is filed as functional. Also on record: scale not given: the % may be the effect or the level left. In outline:
(§4)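 Adult male Sprague-Dawley rats (230–280 g, n=6/group) given CCI under i.p. ketamine 75 mg/kg/xylazine 5 mg/kg: four chromic gut ligatures about 1 mm apart on the right sciatic nerve. Drug given i.p. (1–2 ml/kg) in 20% DMSO/10% emulphor/saline. Mechanical paw withdrawal threshold measured every 30 min (26 g cutoff). Reported as mean ± SEM, two-way ANOVA.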

The target in data set [10] is T2, Lysophosphatidic acid receptor 5 (Homo sapiens, UniProt Q9H1C0). Description: Agonist activity at human LPA5 receptor expressed in RH7777 cells assessed as calcium mobilization incubated for 15 mins by FLIPR method. The class given is functional, cell-based. In outline:
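RH7777 cells stably expressing hLPA5, plated 20,000/well in 0.2% FBS medium 18–20 h, loaded 45 min at 37 °C with Calcium 5 dye in HBSS/20 mM HEPES/2.5 mM probenecid pH 7.4. […] Duplicates.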

Data set [11] can be described thus: Aqueous solubility of compound at pH 7.4. The class given is physicochemical. The note with it: aqueous medium. In outline:
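Kinetic solubility: 20 mM DMSO stock diluted into PBS (1 mM KH2PO4, 3 mM Na2HPO4, 155 mM NaCl) to a target of 400 μM; triplicates quantified by LC-MS/MS against matrix-matched standards.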

The subject of data set [12] is Rattus norvegicus. The experiment in a line: Antiallodynic activity in CCI surgery neuropathic pain induced Sprague-Dawley rat neuropathic pain model assessed as reversal of hypersensitivity condition at 17.8 mg/kg, ip measured after 10 days. The note with it: time 10 day. The class given is functional. The method, boiled down: as §4
For data set [13], the target named is T2, Lysophosphatidic acid receptor 5. Description: Antagonist activity at human LPA5 receptor expressed in RH7777 cells assessed as inhibition of EC80 concentration of LPA-induced cAMP accumulation preincubated for 30 mins followed by Eu-cAMP tracer addition and measured after 1 hr by TR-FRET assay relative to hexadecyl LPA. It is filed as functional, cell-based. The conditions noted are these: filed as antagonist. In outline: (§5)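 hLPA5-RH7777 cells, switched to 0.2% FBS medium 20 h prior, lifted with versene, 2,000 cells/well in HBSS/5 mM HEPES/0.1% BSA/0.5 mM IBMX pH 7.4. Compound dilutions with hexadecyl LPA 16:0 EC80 (300 nM) plus forskolin, 30 min room temperature; LANCE Ultra Eu-cAMP tracer/ULight-anti-cAMP 1 h; TR-FRET 665 nm converted to cAMP via standard curve. Three-parameter logistic IC50; ≥3 experiments in duplicate.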

The target is the same in data set [14]. Description: Antagonist activity at human LPA5 receptor expressed in RH7777 cells assessed as inhibition of EC80 concentration of LPA-induced cAMP accumulation preincubated for 30 mins followed by Eu-cAMP tracer addition and measured after 1 hr by TR-FRET assay. It is filed as functional, cell-based. The method, boiled down: as §5
Data set [15] is described as follows: Effect on locomotory activity in CCI surgery-neuropathic pain induced Sprague-Dawley rat model at 17.8 mg/kg, ip measured for 60 mins by infrared motion-sensor analysis. The class given is toxicity, organism-based. The note with it: in vivo, 1 h. In outline:
as §3

Data set [16] deals with Rattus norvegicus. Description: Antiallodynic activity against CFA-induced Sprague-Dawley rat inflammatory pain model assessed as reduction in paw withdrawal threshold at 17.8 mg/kg measured after 5 hrs. It is filed as functional, organism-based. The method, boiled down:
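Adult male Sprague-Dawley rats (230–280 g, n=6/group); 0.1 ml CFA injected into right hind paw. Compounds i.p. (1–2 ml/kg) in 20% DMSO/10% emulphor/saline; AS2717638 in 30% propylene glycol vehicle. Mechanical paw withdrawal threshold (cut-off 26 g) measured every 30 min after single dose; two-way ANOVA, mean ± SEM.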

The target in data set [17] is T2, Lysophosphatidic acid receptor 5. Description: Antagonist activity at human LPA5 receptor expressed in RH7777 cells assessed as inhibition of EC80 concentration of hexadecyl LPA-induced calcium mobilization incubated for 15 mins by FLIPR method relative to hexadecyl LPA. The class given is functional, cell-based. The note with it: filed as antagonist.
The target is the same in data set [18]. Description: Antagonist activity at human LPA5 receptor expressed in RH7777 cells assessed as inhibition of EC80 concentration of hexadecyl LPA-induced calcium mobilization incubated for 15 mins by FLIPR method. It is filed as functional, cell-based.
Data set [19] addresses Lysophosphatidic acid receptor 1 (Homo sapiens) (UniProt Q92633). The experiment in a line: Antagonist activity at human LPA1 receptor expressed in CHO cells assessed as inhibition of LPA-induced calcium mobilization at 10 uM incubated for 15 mins by FLIPR analysis relative to control. The class given is functional, cell-based. The method, boiled down:
as §1

In data set [20] the test system is Rattus norvegicus. The experiment in a line: Antiallodynic activity in CCI surgery neuropathic pain induced ip dosed Sprague-Dawley rat hyperalgesia model assessed as reduction in mechanical allodynia by measuring reduction in paw threshold measured after 10 days. It is filed as functional, organism-based. The conditions noted are these: dose 3.2-17.8 mg/kg, time 10.0 day. The method, boiled down:
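Male Sprague-Dawley rats (n=6), ketamine/xylazine anesthesia; four chromic gut ligatures ~1 mm apart around the right sciatic nerve. Drugs i.p. in DMSO/emulphor/saline (AS2717638 in propylene glycol vehicle), single or cumulative dosing with paw withdrawal threshold (cut-off 26 g) measured every 30 min.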

pIC50: −log10 of the molar value. Converted amounts (≈) assume the structure as drawn. The source made the active and inactive calls.

What is called inhibition is the relative decrease from the control value, in per cent. For orientation: solubility (kinetic) means solubility judged after dilution from a stock solution rather than from solid. As usually defined, the pIC50 is the negative decadic logarithm of the IC50, by convention in mol/L.

T2 sequence (Q9H1C0 whole entry): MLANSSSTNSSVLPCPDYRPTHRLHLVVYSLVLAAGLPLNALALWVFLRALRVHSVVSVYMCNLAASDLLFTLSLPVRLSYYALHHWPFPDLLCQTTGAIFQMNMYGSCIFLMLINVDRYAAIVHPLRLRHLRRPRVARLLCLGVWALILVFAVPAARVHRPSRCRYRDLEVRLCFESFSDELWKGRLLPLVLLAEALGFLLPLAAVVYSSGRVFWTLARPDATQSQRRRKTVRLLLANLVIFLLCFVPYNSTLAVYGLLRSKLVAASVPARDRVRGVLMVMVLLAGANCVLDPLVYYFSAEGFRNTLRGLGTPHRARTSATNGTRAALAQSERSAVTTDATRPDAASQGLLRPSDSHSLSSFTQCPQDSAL
Lysophosphatidic acid receptor 4 (Homo sapiens), sequence (Q99677 whole entry): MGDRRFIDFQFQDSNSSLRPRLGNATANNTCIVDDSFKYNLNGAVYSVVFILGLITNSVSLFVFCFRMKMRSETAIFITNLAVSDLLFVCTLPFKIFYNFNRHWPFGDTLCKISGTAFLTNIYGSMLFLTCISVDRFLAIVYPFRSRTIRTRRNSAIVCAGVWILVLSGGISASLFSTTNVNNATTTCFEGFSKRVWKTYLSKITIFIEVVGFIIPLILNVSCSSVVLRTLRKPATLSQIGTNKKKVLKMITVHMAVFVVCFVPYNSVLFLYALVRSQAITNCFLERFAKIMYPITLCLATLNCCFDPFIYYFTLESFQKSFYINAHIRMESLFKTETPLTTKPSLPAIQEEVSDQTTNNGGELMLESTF
Lysophosphatidic acid receptor 1 (Homo sapiens), sequence (Q92633 whole entry): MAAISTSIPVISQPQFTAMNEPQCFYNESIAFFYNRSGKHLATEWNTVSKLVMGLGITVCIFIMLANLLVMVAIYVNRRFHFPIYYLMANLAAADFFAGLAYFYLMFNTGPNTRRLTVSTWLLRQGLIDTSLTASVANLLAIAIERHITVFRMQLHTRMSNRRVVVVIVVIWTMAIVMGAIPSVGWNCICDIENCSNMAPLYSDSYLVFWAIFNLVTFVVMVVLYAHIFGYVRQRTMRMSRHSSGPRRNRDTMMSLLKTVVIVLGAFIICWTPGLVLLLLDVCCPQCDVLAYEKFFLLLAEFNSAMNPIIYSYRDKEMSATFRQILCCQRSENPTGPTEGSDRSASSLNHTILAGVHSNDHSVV

`C#CC1CCN(C(=O)c2cn(-c3ccc4scc(C)c4c3)c(=O)c3cc(OC)c(OC)cc23)CC1`: the inhibition in [1] is less than 50%; in data set [3], less than 50%; in data set [8], less than 50%; in data set [13], 100%; in data set [17], 107%; in data set [19], less than 50%. The outcome with Rattus norvegicus [2] and in the data set on Rattus norvegicus [16] was Active. In addition, the Papp in data set [4] is reported as 31.1 10^-6 cm/s. In addition, the Activity entry was “Non-Toxic” in [5]; 100% in the data set on Rattus norvegicus [9]; 100% with Rattus norvegicus [12]; “Non-Toxic” in data set [15]; “Dose-Dependent Effect” in the data set on Rattus norvegicus [20]. Moreover, in data set [6], the concentration at 0.5 h was 652 ng/mL. In addition, the Ratio in data set [7] is recorded as 1.2. Also, the result in data set [10] was inactive. The solubility (kinetic) in data set [11] stood at 19.5 µM (≈ 9.49 µg/mL). In addition, the values for the pIC50 in [14] and in data set [18] were 6.46 and 7.49, respectively.
